From PubChem BioAssay
Rows were chosen to be rich in hits. Some 1.2% of all compounds tested hit in one or more screens of this group.
CRFBP-R2 agonist: agonists of CRF-BP/CRF-R2 complex, primary screen, cell-based, HEK293, calcium dye fluorescence, uHTS; CRF-binding protein / CRF receptor 2 complex (human); calcium dye fluorescence (FLIPR); percent of saturating CRF peptide response; activation, % at 13.2 µM; actives 0.46% (n = 350,000);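 active = activation of at least 50%, plus an integration ratio under a set limit after plate pattern correction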;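 note: plate controls were neutral control wells without compound for no effect and CRF at EC100 for full effect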
CRFBP-R2 block: antagonists of CRF-BP/CRF-R2 complex, primary screen, cell-based, HEK293, calcium dye fluorescence, uHTS | actives 0.59% (n = 350,000) | AID 588475, 2011 | CRF-induced calcium fluorescence | inhibition, % at 11.8 µM;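 active = inhibition of the ligand-induced calcium signal above about 50% at the single tested concentration, limit read from the data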
zfTRPN1 agonist: zebrafish TRPN1 channel agonists, primary screen, cell-based, HEK293, calcium fluorescence | HEK293 zebrafish TRPN1-YFP, Fluo-8 calcium fluorescence; 100% = response to 87 µM carbachol | transient receptor potential cation channel N1 (TRPN1/NompC), Danio rerio | activation, % at 3 µM | actives 0.18% (n = 220,000);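 active = activation above its plate's cutoff, the mean activation of test wells on that plate plus 3 SD, cut at about 19% in these data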;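 note: 0% = DMSO alone and 100% = 87 µM carbachol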
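Material: zebrafish TRPN1-YFP in HEK293 cells. Doses: one dose of 3 µM, 0.3% DMSO. Incubation: dye 1 h 37 °C plus 30 min RT. Measured by: intracellular calcium fluorescence with Fluo-8.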
TRPML3 ag: human TRPML3 channel agonists, primary screen, cell-based, HEK293 TRPML3-YFP, Fluo-8 calcium fluorescence, 3 µM; Mucolipin-3 (Homo sapiens), Q8TDD5; actives 0.29% (n = 220,000); activation, % at 3 µM; 100% = the carbachol control signal;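 active = activation above its plate's cutoff, the mean activation of the plate's test wells plus 3 SD, cut at about 12% in these data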;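 note: 0% = DMSO only wells and 100% = carbachol wells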
Target sequence (Q8TDD5 whole entry, looked up): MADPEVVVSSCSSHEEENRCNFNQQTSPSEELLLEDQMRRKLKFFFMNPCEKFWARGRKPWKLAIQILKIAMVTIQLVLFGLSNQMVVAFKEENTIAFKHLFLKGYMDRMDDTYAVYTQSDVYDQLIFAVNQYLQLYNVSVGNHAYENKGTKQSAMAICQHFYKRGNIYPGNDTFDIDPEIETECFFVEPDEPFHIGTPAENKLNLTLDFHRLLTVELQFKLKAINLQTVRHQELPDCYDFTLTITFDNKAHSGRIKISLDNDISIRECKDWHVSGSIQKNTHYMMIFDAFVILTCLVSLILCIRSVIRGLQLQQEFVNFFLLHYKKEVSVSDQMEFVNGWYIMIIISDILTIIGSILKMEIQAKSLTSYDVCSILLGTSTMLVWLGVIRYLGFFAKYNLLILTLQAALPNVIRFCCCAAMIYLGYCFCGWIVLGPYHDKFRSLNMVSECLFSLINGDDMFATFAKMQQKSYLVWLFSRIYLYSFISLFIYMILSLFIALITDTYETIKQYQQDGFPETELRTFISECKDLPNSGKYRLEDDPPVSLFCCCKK
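Material: HEK293 cells stably carrying human TRPML3-YFP; compound dosing: single dose, 3 µM final nominal compound, 0.3% DMSO final; incubation: 1-h 37 °C dye load, 5-s basal, 120-s post-compound reads; technique: Fluo-8 intracellular calcium fluorescence, excitation 470-495 nm, emission 515-575 nm; read-out basis: percent activation from peak-to-basal fluorescence ratio, scaled between DMSO and carbachol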
* = called active by the depositor; . = no result shown.

SMILES	CRFBP-R2 agonist	CRFBP-R2 block	zfTRPN1 agonist	TRPML3 ag
CN(C)S(=O)(=O)c1ccc2c(c1)/C(=C/c1cc3c([nH]1)CCCC3)C(=O)N2	122.1*	-139.3	.	.
O=c1[nH]c(Nc2ccccc2)cc2cc(Br)ccc12	2.3	-1.0	.	.
N#Cc1ccc(NC(=O)Nc2cccc(C#N)c2)cc1	23.7	35.5	22.7*	12.4*
Cc1cc(C)n2nc(CC(=O)NNC(=O)c3ccccc3Cl)nc2n1	0.9	103.1*	.	.
Cc1cc(C(=O)NCCc2ccc(Cl)cc2)c2ccccc2n1	0.5	0.7	.	.
CCOc1ccccc1N(CC(=O)N(C)Cc1ccccc1)S(=O)(=O)c1ccccc1	0.3	-5.4	.	.
Cc1c(Cl)c([N+](=O)[O-])nn1CC(=O)NC1CCCCC1	2.0	98.5*	-2.0	0.3
CC1(c2ccc(OC(F)F)cc2)NC(=O)N(CC(=O)c2ccc3c(c2)OCO3)C1=O (stereo not given)	85.6*	-30.6	.	.
O=C1NC(=S)S/C1=C\c1cccc([N+](=O)[O-])c1	35.2	54.7*	.	.
OCC1(Cc2cccc(Cl)c2)CCCN(Cc2ccc(F)c(F)c2)C1 (stereo not given)	1.1	-18.1	.	.
COc1ccc(-c2ccc(C3C(C#N)=C(N)Oc4n[nH]c(C)c43)o2)cc1 (stereo not given)	171.2*	-223.3	4.2	7.4
COC(=O)Cn1c(=O)c2c(nc3n2CC(C)CN3Cc2ccccc2)n(C)c1=O (stereo not given)	-1.4	-7.9	.	.
O=C(Nc1ccc2nc3ccccc3nc2c1)c1ccc(Br)cc1	0.3	-1.9	1.1	0.9
COc1ccc(C(=O)c2sc3nc(-c4ccccc4)ccc3c2N)cc1OC	52.0*	-29.1	1.9	1.4
COc1ccc(C)cc1S(=O)(=O)NC1CCCCCC1	-0.3	2.9	.	.
CCOC(=O)CSC1=C(C#N)C(c2ccc(Cl)cc2)C(C(=O)OC)C(=O)N1 (stereo not given)	-2.8	52.7*	-2.7	-1.1
COCCn1c(C)cc(C(=O)COC(=O)c2cc3c(s2)CCC3)c1C	-1.3	64.1*	1.6	-0.4
O=C1NC(=S)S/C1=C\c1cc(Cl)cc(Cl)c1O	83.2*	-57.4	.	.
CC(=O)Nc1ccc2nc3ccccc3nc2c1	11.3	83.7*	1.0	1.1
CCOc1ccc(C(=O)Nc2ccc(Cl)cn2)cc1Cl	0.3	56.0*	-1.3	-1.2
Cc1ccc(OCCC(=O)O)cc1	-0.8	85.2*	0.4	0.9
COc1ccc(CC(=O)OCC(=O)c2c[nH]c3ccccc23)cc1	0.9	7.5	.	.
Cc1ccc(C(=O)NCCCNC(=O)c2ccccc2F)cn1	-0.2	9.1	.	.
COc1cccc(/C=C/C(=O)OCC(=O)N2c3ccccc3CC2C)c1OC (stereo not given)	-0.6	8.1	.	.
COc1cc(NC(=O)CSc2nc3ccccc3n2-c2ccccc2)c(C)cc1[N+](=O)[O-]	-1.6	54.6*	-0.7	-0.9
SMILES	CRFBP-R2 agonist	CRFBP-R2 block	zfTRPN1 agonist	TRPML3 ag
CCN(CC)c1ccc(/C=C2\SC(N)=NC2=O)cc1	26.8	-32.3	.	.
O=C(c1ccc(Br)cc1)N1CCN(c2ncccn2)CC1	-1.0	94.3*	.	.
COc1cc(/C=C(\C#N)c2nc3ccccc3n2C)cc(OC)c1O	51.8*	-61.1	36.7*	17.4*
CC1=CN2C(=NC(=O)CC2(C)C(=O)N(CC(=O)NC2CCCC2)c2ccccc2C)C=C1 (stereo not given)	0.0	54.2*	0.4	-0.2
CCOc1ccc(NS(=O)(=O)c2ccc(C(=O)NCC(c3ccco3)N3CCCC3)cc2)cc1 (stereo not given)	63.0*	-42.2	.	.
Cc1cc(NC(=O)Cn2nc(C(=O)O)c3ccccc3c2=O)ccc1Br	0.4	-1.1	.	.
Cc1cc(NNC(=O)c2ccccc2)nc(NNC(=O)c2ccccc2)n1	-0.7	-16.6	0.7	1.4
CCOC(=O)c1nnn(CC(=O)N2N=C(c3cc(C)ccc3C)CC2c2ccc(OC)cc2)c1C(=O)OCC (stereo not given)	0.8	-5.9	3.1	1.2
CC(=O)N1N=C(c2ccc3ccccc3c2)OC12CCCC2	0.2	-9.3	0.3	-0.2
NC(=O)COC(=O)c1ccc(-c2ccc(O)cc2)cc1	0.9	80.4*	2.1	0.7
Cc1ccc(C)c(N(C(=O)CS(=O)CC(=O)Nc2ccc3c(c2)OCO3)C(C)C(=O)NC2CCCC2)c1 (stereo not given)	-1.8	0.3	-1.6	0.2
C[C@@H]1CC[C@]2(C(=O)O[C@@H]3O[C@H](CO)[C@@H](O)[C@H](O)[C@H]3O)CC[C@]3(C)C(=CCC4[C@@]5(C)CC[C@H](O[C@@H]6OC[C@H](O)[C@H](O[C@@H]7O[C@H](CO)[C@@H](O)[C@H](O)[C@H]7O)[C@H]6O)C(C)(C)C5CC[C@]43C)C2[C@]1(C)O (stereo not given in full)	-0.8	25.6	.	.
Cc1ccc(NC(=O)C2CCN(S(=O)(=O)c3c(C)noc3/C=C/N(C)C)CC2)cc1	-0.9	-2.2	.	.
Cc1ccc(C(=O)N/C(=C/c2ccc(-c3ccc([N+](=O)[O-])cc3)o2)C(=O)NCCCN(C)C)cc1	51.7*	-24.2	.	.
O=C(Nc1ccccc1C(=O)Nc1nnc(C(F)(F)F)s1)c1ccccc1	60.0*	36.8	6.3	3.8
COc1ccc(/C=C/c2nc(-c3ccccc3)cc(=O)[nH]2)cc1	-1.3	66.1*	-1.9	-0.8
Cc1ccc(C(=O)N2CCC3(CC2)Oc2ccc(Cl)cc2C(=O)C32CC(c3ccc(Cl)cc3)=NO2)s1 (stereo not given)	2.4	11.9	.	.
CNC(=O)COC(=O)c1ccccc1C(=O)c1ccc(Cl)c([N+](=O)[O-])c1	0.6	44.1	-0.8	0.0
CC(=O)c1ccc(NC(=O)Nc2cccc(Cl)c2)cc1	52.8*	-26.1	3.7	3.5
O=c1[nH]c(Nc2ccccc2)cc2ccccc12	62.5*	-42.6	2.4	1.2
CC[C@@H](C)[C@@H]1CN([C@@H](C)CN2CCC[C@H]2CN2C(N)=NC[C@H]2CC(C)C)C(=N)N1CCc1ccc(Cl)c(Cl)c1	-1.1	16.5	.	.
CCn1ncc(S(=O)(=O)N2CCN(c3cccc(OC)c3)CC2)c1C	-1.0	-6.3	.	.
O=S1(=O)CCC(N2CCOCC2)C1 (stereo not given)	1.9	-13.2	0.1	0.8
Cc1ccc2oc(=O)c(/C=C(\O)c3cccs3)nc2c1	120.0*	-80.4	5.8	1.7
O=C(CN1CCN(C(=O)c2ccco2)CC1)Nc1c2c(nc3c1CCC3)CCCC2	1.9	71.7*	0.6	0.5
O=[N+]([O-])c1cccc(/C([O-])=C(/C(=S)Nc2cccc3ccccc23)[n+]2ccccc2)c1	-0.1	-3.3	0.9	0.0
CCOc1nc(C)ccc1-c1noc(-c2ccco2)n1	-0.9	10.2	-1.2	0.2
